Results reported in ChEMBL document CHEMBL1649491, “Renal disposition of colistin in the isolated perfused rat kidney” (Antimicrob Agents Chemother, 2009).
Positions of bridges follow the written chain, without caps; N, C: chain ends. Non-standard residues stand in square brackets, D forms with d. Residues, ends and D or L forms follow the SMILES beside them. *: point of attachment. Heptanoyl(6-Me) = CC(C)CCCCC(=O)*; Dab = NCC[C@H](N)C(=O)O

How the values were obtained:
Kidney [1] = experiment: (§1) Clearance in rat perfused kidney at 2 ug/ml after 5 to 105 mins by LC-MS/MS analysis; assay type: ADME, tissue-based; settings: in vivo
Method in brief: (§2)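 Isolated perfused kidneys from male Sprague-Dawley rats (400 to 450 g) in a recirculating 160 ml perfusate with [3H]inulin (130 kBq) for GFR. Colistin sulfate bolus gave an initial 2 µg/ml (1.27 µM colistin A+B). Urine was collected in 5-min intervals from 5 to 105 min, with perfusate sampled at midpoints. Colistin A and B were measured by LC-MS/MS. CLR and CR were derived; n = 5, mean ± SD.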

[2] = Drug absorption in rat tubular urine at 2 ug/ml after 5 to 105 mins by LC-MS/MS analysis; assay type: ADME, tissue-based; method in brief: as §2
Plasma [3] = experiment: (§3) Fraction unbound in […] at 1 ug/ml by LC-MS/MS analysis; assay type: ADME, cell-free; settings: rat
Method in brief: (§4)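 Unbound fraction was measured in IPK perfusate by ultrafiltration, at colistin sulfate levels approximating initial and end perfusion concentrations. Colistin A and B in ultrafiltrate and unfiltered perfusate were quantified by LC-MS/MS. fu is the ultrafiltrate/perfusate concentration ratio, determined separately for A and B.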

Plasma [4] = experiment: (§5) Fraction unbound in Sprague-Dawley rat plasma; assay type: ADME, cell-free
Kidney [5] = experiment: Clearance in rat perfused kidney assessed as clearance ratio at 2 ug/ml after 5 to 105 mins by LC-MS/MS analysis; assay type: ADME, tissue-based; method in brief: as §2
Kidney [6] = experiment: Tubular reabsorption in rat perfused kidney at 2 ug/ml after 5 to 105 mins by LC-MS/MS analysis; assay type: ADME, tissue-based; method in brief: as §2
[7] = as §1; assay type: ADME, tissue-based; settings: perfused kidney; method in brief: as §2
[8] = as §3; assay type: ADME, cell-free, Plasma; settings: rat; method in brief: as §4
[9] = as §5; assay type: ADME, cell-free; settings: Sprague-Dawley

| CL (Kidney [1]) | Activity [2] | Fu (Plasma [3]) | Fu (Plasma [4]) | Ratio (Kidney [5]) | Activity (Kidney [6]) | CL renal at 2 ug/ml [7] | fraction unbound at 1 ug/ml [8] | fraction unbound [9] | Compound |
| --- | --- | --- | --- | --- | --- | --- | --- | --- | --- |
| 0.028 mL/min | > 90% | 0.41 | 0.36 | < 0.1 | > 90% |  |  |  | COLISTIN |
|  | > 90% |  |  | < 0.1 | > 90% | 0.028 mL/min | 0.6 | 0.52 | CC(C)CCCCC(=O)N[C@@H](CCN)C(=O)N[C@H](C(=O)N[C@@H](CCN)C(=O)N[C@H]1CCNC(=O)[C@H]([C@@H](C)O)NC(=O)[C@H](CCN)NC(=O)[C@H](CCN)NC(=O)[C@H](CC(C)C)NC(=O)[C@@H](CC(C)C)NC(=O)[C@H](CCN)NC1=O)[C@@H](C)O [COLISTIN B] ({Heptanoyl(6-Me)}-[Dab]T[Dab][Dab][Dab][dL]L[Dab][Dab]T; lactam 4-C) |
